These results are taken from publication PMC7557949 (ACS Omega, 2020).

For data set [1], the system named is E. coli (ATCC:3008). In words: Agar well diffusion, inhibition zone. The class given is cell-based, Escherichia coli. The note with it: 15 mg/mL, 100 μL per well; mm ± SD. A digest of the protocol:
(§1)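 Agar well diffusion. Saline inoculum adjusted to McFarland 0.5 ([…]), i.e. OD 0.13 at 625 nm, and swabbed over dried agar. After 15 min drying, 6 mm wells received 100 μL of test compound at 15 mg/mL. Plates incubated at 37 °C; bacterial zones read in mm after 24 h incubation […]. Triplicate, reported as mm ± SD. Gentamicin and ampicillin served as reference drugs.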
A general note: In agar diffusion tests the substance spreads into inoculated agar from a disc or well.

The next data set relates to K. pneumonia (ATCC:4415). The experiment in a line: Agar well diffusion, inhibition zone. The class given is cell-based, Klebsiella pneumonia. To be noted: 15 mg/mL, 100 μL per well; mm ± SD. A digest of the protocol:
as §1

Another data set relates to S. mutans (ATCC:25175). In words: Agar well diffusion, inhibition zone. The note with it: for diameter of the IZ, S. mutans (ATCC:25175): 15 mg/mL, 100 μL per well, mm ± SD. The class given is cell-based. In a few lines:
as §1

Another data set has as its system C. albicans (ATCC:10231). The experiment in a line: Agar well diffusion, inhibition zone. It is filed as cell-based, Candida albicans. The note with it: 15 mg/mL, 100 μL per well; mm ± SD. A digest of the protocol:
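Fungal plates were poured and agar dried 15 min. 6 mm wells were cut with a sterile borer and filled with 100 μL test compound solution at 15 mg/mL. Inhibition zone diameter (mm) was read after 48 h incubation. Triplicate, reported as mm ± SD.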

Data set [2] deals with hepatitis A virus HM 175 (HAV HM 175). The experiment in a line: Plaque assay, antiviral activity against HAV HM 175. It is filed as cell-based. To be noted: for mean % of reduction, HAV HM 175: nontoxic dose of compound, average of three independent measurements. A digest of the protocol:
(§2)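 Plaque reduction. Nontoxic dilutions of test compound were mixed 1:1 with virus at 1 × 105, 1 × 106 or 1 × 107, for 0.5 h at 37 °C. 10-fold dilutions went onto BGM (CBV4), FRHK4 (HAV HM 175) or Hep-2 (adenovirus 7), with 1 h adsorption at 37 °C. Overlay was 2× DMEM plus 1% agarose. Cells were formalin-fixed and crystal violet-stained, and plaques counted. Triplicate. IC50 is the half-maximal plaque-reduction concentration.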

The subject of a further data set is coxsackievirus B4 (CBV4). In words: Plaque assay, antiviral activity against CBV4. To be noted: nontoxic dose of compound; average of three independent measurements. It is filed as cell-based. A digest of the protocol:
as §2

The subject of data set [3] is herpes simplex virus type 1 (HSV-1). The experiment in a line: Plaque assay, antiviral activity against HSV-1. The class given is cell-based. To be noted: for IC50: Human alphaherpesvirus 1, Vero.
Data set [4] concerns ED-43/SG-Feo (VYG) replicon of hepatitis C virus genotype 4a (HCVcc). In words: Antiviral bioassay against ED-43/SG-Feo. It is filed as cell-based. To be noted: nontoxic dose of compound; average of three independent measurements. In a few lines:
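Huh 7.5 cells carrying the ED-43/SG-Feo (VYG) HCV genotype 4a subgenomic replicon were treated with the nontoxic dose of test compound. Replicon RNA copies were quantified by TaqMan qRT-PCR, and the result was expressed as percent reduction.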

The test system of data set [5] is P. aeruginosa (ATCC:27853). The experiment in a line: Agar well diffusion, inhibition zone. It is filed as cell-based, Pseudomonas aeruginosa. To be noted: 15 mg/mL, 100 μL per well; mm ± SD. A digest of the protocol: as §1
Another data set deals with S. aureus (ATCC:6538). In words: Agar well diffusion, inhibition zone. The note with it: for diameter of the IZ, S. aureus (ATCC:6538): 15 mg/mL, 100 μL per well, mm ± SD. It is filed as cell-based, Staphylococcus aureus. In a few lines:
as §1

Data set [6] concerns adenovirus type 7 (HAdV7). In words: Plaque assay, antiviral activity against adenovirus type 7. The class given is cell-based. The note with it: nontoxic dose of compound; average of three independent measurements. In a few lines:
as §2

Data set [7] is described as follows: Cytotoxicity test on BGM cell line. The class given is cell-based. To be noted: African green monkey, uninfected BGM cells. In a few lines: (§3)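 Test compound was dissolved at 50 mg/mL in DMSO and decontaminated with 100× antimycotic–antibiotic mix. Cells were seeded at 2 × 10^5 cells/mL and grown 24 h at 37 °C, 5% CO2, to monolayers. Bi-fold dilutions in DMEM were applied for 72 h. Read by daily microscopy for morphology and by trypan blue (0.4%) viable counts. CC50 taken as the concentration giving 50% of untreated-cell OD492.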

A short description of data set [8]: Cytotoxicity test on FRHK-4 cell line. The class given is cell-based. The note with it: rhesus monkey, uninfected FRHK-4 cells. A digest of the protocol:
as §3

In the next data set the target is Hsp90α (Homo sapiens, UniProt P07900). In words: Hsp90α. To be noted: for inhibition at 0.1 µg/mL: read-out: percentage inhibition of Hsp90α at 0.1 (μg/mL); for inhibition at 1 µg/mL: read-out: percentage inhibition of Hsp90α at 1 (μg/mL); for inhibition at 10 µg/mL: read-out: percentage inhibition of Hsp90α at 10 (μg/mL); for inhibition at 100 µg/mL: read-out: percentage inhibition of Hsp90α at 100 (μg/mL). The class given is biochemical. A digest of the protocol: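 AlphaScreen kit assay for Hsp90α C-terminal binding to PPID. Hsp90α was diluted to 1.5 ng/μL in assay buffer and premixed with test compound. The reaction was started with PPID diluted to 10 ng/μL and run 30 min at room temperature. Glutathione acceptor beads were added for 30 min, then streptavidin donor beads for 1 h, and Alpha counts read. Triplicate; percent inhibition calculated against control.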
Chain of Hsp90α (P07900 535-732 limits assumed): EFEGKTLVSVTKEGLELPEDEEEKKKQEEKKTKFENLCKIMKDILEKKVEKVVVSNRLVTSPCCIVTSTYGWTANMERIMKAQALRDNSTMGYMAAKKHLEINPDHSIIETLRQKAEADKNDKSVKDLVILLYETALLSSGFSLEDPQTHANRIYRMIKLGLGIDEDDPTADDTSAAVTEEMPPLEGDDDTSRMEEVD

Data set [9] is described as follows: Cytotoxicity test on Vero cell line. It is filed as cell-based. The note with it: African green monkey, uninfected Vero cells. In a few lines: as §3
Data set [10] has as its target T1, dihydrofolate reductase (DHFR) (Homo sapiens, UniProt P00374).
T1 sequence (P00374 1-187): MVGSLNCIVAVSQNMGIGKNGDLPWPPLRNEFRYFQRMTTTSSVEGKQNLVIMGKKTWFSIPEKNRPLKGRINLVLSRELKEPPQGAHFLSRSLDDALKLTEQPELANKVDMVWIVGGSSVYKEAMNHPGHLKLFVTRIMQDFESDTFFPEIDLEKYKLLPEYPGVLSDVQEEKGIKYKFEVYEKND
The experiment in a line: DHFR inhibitor screening assay. It is filed as biochemical.

The test system of data set [11] is E. coli (ATCC:3008). The experiment in a line: MIC, twofold serial dilution in agar. It is filed as cell-based. The note with it: Escherichia coli, read-out: MIC, E. coli (ATCC:3008).

Values after ≈ are worked out from the molar mass of the structure shown.

For `Cc1ccc(S(=O)(=O)Nn2c(N)c(C#N)cc(C#N)c2=O)cc1` [15b, N-(6-Amino-3,5-dicyano-2-oxopyridin-1(2H)-yl)-4-methylbenzenesulfonamide], the “diameter of the IZ, E. coli (ATCC:3008)” value in the data set with E. coli (ATCC:3008) [1] is recorded as “no activity”. Besides, in the data set with K. pneumonia (ATCC:4415), the “diameter of the IZ, K. pneumonia (ATCC:4415)” value is given as “no activity”. In addition, in the data set with S. mutans (ATCC:25175), the “diameter of the IZ, S. mutans (ATCC:25175)” value is recorded as “no activity”. Moreover, in the data set with C. albicans (ATCC:10231), the “diameter of the IZ, C. albicans (ATCC:10231)” value is listed as “no activity”. In addition, in data set [2], the “mean % of reduction, HAV HM 175” value is reported as 20.0 ± 0.10%. In the data set with coxsackievirus B4 (CBV4), the “mean % of reduction, CBV4” value stood at 40.0 ± 0.20%. Besides, the “mean % of reduction, herpes simplex virus” value in data set [3] (nontoxic dose of compound, average of three independent measurements) stood at 30.0 ± 0.30%. Besides, in [4], the “mean % of reduction, HCVcc genotype 4” value is on record as 33.3 ± 0.10%. Moreover, the “diameter of the IZ, P. aeruginosa (ATCC:27853)” value in data set [5] is on record as “no activity”. Besides, the “diameter of the IZ, S. aureus (ATCC:6538)” value in the data set with S. aureus (ATCC:6538) is given as “no activity”. The “mean % of reduction, adenovirus type 7” value in data set [6] is recorded as 13.3 ± 0.50%.
A word on the CC50: it is the concentration at which the toxic effect on the cells reaches its halfway point. One may read the IC50 as the concentration that inhibits the measured activity by half. The low end stands for greater potency, the high end for weaker potency. For `CCOC(=O)c1cc(C#N)c(=O)n(NS(=O)(=O)c2ccccc2)c1N` [15c, Ethyl 2-Amino-5-cyano-6-oxo-1-(phenylsulfonamido)-1,6-dihydropyridine-3-carboxylate], in the data set with E. coli (ATCC:3008) [1], the “diameter of the IZ, E. coli (ATCC:3008)” value was “no activity”. In the data set with K. pneumonia (ATCC:4415), the “diameter of the IZ, K. pneumonia (ATCC:4415)” value is given as “no activity”. This molecule also registered a CC50 at 72 h in data set [7] of 260 µg/mL (≈ 718 µM). Besides, half-maximal cytotoxicity in data set [8] (CC50 at 72 h) was put at 260 µg/mL (≈ 718 µM). Besides, the “diameter of the IZ, S. mutans (ATCC:25175)” value in the data set on S. mutans (ATCC:25175) is given as “no activity”. The “diameter of the IZ, C. albicans (ATCC:10231)” value in the data set with C. albicans (ATCC:10231) is on record as “no activity”. Further, at Hsp90α, the inhibition at 0.1 µg/mL was found to be 8.42%, the inhibition at 1 µg/mL came out at 26.1%, the inhibition at 10 µg/mL turned out to be 48.7% and the inhibition at 100 µg/mL worked out at 72.7%. Moreover, 88 µg/mL (≈ 243 µM) corresponded to half-maximal inhibition in data set [2] (Hepatovirus A, FRhK-4) (IC50). Further, in data set [3], the midpoint of inhibition, the IC50, lay at 90 µg/mL (≈ 248 µM). For the same molecule, the “mean % of reduction, HCVcc genotype 4” value in data set [4] is listed as 20.0 ± 0.15%. Moreover, the “diameter of the IZ, P. aeruginosa (ATCC:27853)” value in data set [5] is recorded as “no activity”. Further, in the data set with S. aureus (ATCC:6538), the “diameter of the IZ, S. aureus (ATCC:6538)” value is “no activity”. In data set [6], the “mean % of reduction, adenovirus type 7” value is reported as 36.7 ± 0.30%. The same molecule had a CC50 at 72 h in [9] of 250 µg/mL (≈ 690 µM).
Broadly, the MIC is the smallest concentration in the dilution series that meets the test's criterion for growth inhibition. Consider `CCOC(=O)c1cc(C#N)c(=O)n(NS(=O)(=O)c2ccc(C)cc2)c1N` [15d, Ethyl 2-Amino-5-cyano-1-(4-methylphenylsulfonamido)-6-oxo-1,6-dihydropyridine-3-carboxylate], for which, in the data set with E. coli (ATCC:3008) [1], the “diameter of the IZ, E. coli (ATCC:3008)” value turned out to be 19.6 ± 1.5 mm. The CC50 at 72 h is 240 µg/mL (≈ 638 µM) in data set [7] and 220 µg/mL (≈ 584 µM) in data set [9]. Further, the zone of inhibition at 15000 µg/mL in the data set on S. mutans (ATCC:25175) (Streptococcus mutans, 24 h, read-out: diameter of the IZ, S. mutans (ATCC:25175)) stood at 9 ± 1 mm; with S. aureus (ATCC:6538) (Staphylococcus aureus, 24 h, read-out: diameter of the IZ, S. aureus (ATCC:6538)), 11.3 ± 1.1 mm. In addition, the values for the inhibition at 0.1 µg/mL (on Hsp90α; in data set [10] (read-out: percent inhibition of DHFR at 0.1 (μg/mL))) were 10.5% and 20.7%, respectively. Also, the inhibition at 1 µg/mL on Hsp90α worked out at 25.9%; in data set [10] (read-out: percent inhibition of DHFR at 1 (μg/mL)) it was 39.9%. Moreover, the inhibition at 10 µg/mL on Hsp90α amounted to 57.4%; in data set [10] (read-out: percent inhibition of DHFR at 10 (μg/mL)), 56.1%. In addition, the inhibition at 100 µg/mL at Hsp90α worked out at 89.9%. In addition, in [2], the “mean % of reduction, HAV HM 175” value is 36.7 ± 0.25%. Besides, the IC50 was 12.4 µM in data set [10] (IC50 on the DHFR, average of three measurements) and 90 µg/mL (≈ 239 µM) in [3]. The inhibition at 0.01 µg/mL in [10] (read-out: percent inhibition of DHFR at 0.01 (μg/mL)) was found to be 11.1%. For the same molecule, the “mean % of reduction, HCVcc genotype 4” value in [4] was 20.0 ± 0.20%. The MIC with E. coli (ATCC:3008) [11] is 1000 µg/mL (≈ 2660 µM). In addition, the “mean % of reduction, adenovirus type 7” value in [6] came out at 30.0 ± 0.10%.
